Experimental data taken from ChEMBL document CHEMBL1122978, “Structure-activity relationship of estrogens: receptor affinity and estrogen antagonist activity of certain (E)- and (Z)-1,2,3-triaryl-2-propen-1-ones” (J Med Chem, 1985).
Values joined by “and” are separate entries in the source; they are usually repeats but may differ in a detail not shown here. Equal values may be shown once.

Tests used:
[1] = biological target: T1, Estrogen receptor (Mus musculus) (UniProt O08537+P19785)
[2] = tested on: Estrogen receptor (Mus musculus); assay: Relative binding affinity calculated as the ratio of molar concentration of E2 and the triarylpropenones (TAP's) required to decrease [3H]E2 binding by 50%.
[3] = biological target: T1, Estrogen receptor (Mus musculus); assay: In vivo anti-uterotrophic activity in mice following 1 ug estradiol i.p.; format: functional, organism-based; settings: in the assay text read “s.c.” for “i.p.”
Outline: (§1)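 Antiuterotrophic test in immature female Swiss mice, 21-23 days old, 8-12 g. Each animal received 100 μg compound s.c. in propylene glycol-0.9% saline (1:1) daily for 3 days, with 1 μg E2 given at a separate site. Controls got E2 plus vehicle. Uterine weights were taken 24 h after the last dose. Activity computed as 100 × (W_ET − W_C)/(W_E − W_C).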

[4] = biological target: T1, Estrogen receptor (Mus musculus); assay: Percentage inhibition of uterotrophic effects of estradiol in vivo following 100 ug i.p.; format: functional, organism-based; settings: in the assay text read “s.c.” for “i.p.”
Outline: as §1

[5] = biological target: T1, Estrogen receptor (Mus musculus); assay: Uterotrophic activity as uterine weight gain in immature mice without E2 (number of animals); format: functional, tissue-based; settings: Uterus
Outline: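 Uterotrophic test in immature female Swiss mice, 21-23 days old, 8-12 g. Dosing was 100 μg/animal s.c. in propylene glycol-0.9% saline (1:1) on three consecutive days, and controls got vehicle alone. Uteri were weighed at autopsy 24 h after the last injection. Group sizes are given per compound.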

[6] = biological target: T2, Estrogen receptor (Rattus norvegicus) (UniProt P06211+Q62986); assay: Uterotrophic activity as uterine weight gain without E2 in rats; format: functional, tissue-based; settings: Uterus
Outline: (§2)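 Immature female Charles Foster rats, 21-23 days old, 25-40 g, were dosed s.c. at 0.5-1000 μg/rat in propylene glycol-0.9% saline (1:1) for 3 consecutive days. Rats were given the compound either alone or with 1 μg E2 at another site. Uterine weight was measured 24 h after the last injection and reported as mean ± SD of at least six animals.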

[7] = biological target: T2, Estrogen receptor (Rattus norvegicus); assay: Uterotrophic activity as uterine weight gain in rats with concomitant E2 treatment; format: functional, tissue-based; settings: Uterus
Outline: as §2

T1 sequence (O08537 whole entry, looked up): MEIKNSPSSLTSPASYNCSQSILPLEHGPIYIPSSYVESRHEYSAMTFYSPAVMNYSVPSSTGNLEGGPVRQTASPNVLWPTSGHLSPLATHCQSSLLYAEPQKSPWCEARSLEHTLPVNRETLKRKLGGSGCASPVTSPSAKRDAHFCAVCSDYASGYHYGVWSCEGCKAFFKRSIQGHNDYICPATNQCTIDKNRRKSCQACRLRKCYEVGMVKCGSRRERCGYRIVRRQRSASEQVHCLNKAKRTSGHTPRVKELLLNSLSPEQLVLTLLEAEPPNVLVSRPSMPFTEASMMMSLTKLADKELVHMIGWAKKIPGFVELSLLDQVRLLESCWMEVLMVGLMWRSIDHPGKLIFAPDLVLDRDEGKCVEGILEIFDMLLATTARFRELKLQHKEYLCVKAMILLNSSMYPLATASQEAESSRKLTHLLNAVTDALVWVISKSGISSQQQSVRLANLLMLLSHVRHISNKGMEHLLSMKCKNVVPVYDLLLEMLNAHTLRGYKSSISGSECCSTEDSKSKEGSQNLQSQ
T1 sequence (P19785 whole entry, looked up): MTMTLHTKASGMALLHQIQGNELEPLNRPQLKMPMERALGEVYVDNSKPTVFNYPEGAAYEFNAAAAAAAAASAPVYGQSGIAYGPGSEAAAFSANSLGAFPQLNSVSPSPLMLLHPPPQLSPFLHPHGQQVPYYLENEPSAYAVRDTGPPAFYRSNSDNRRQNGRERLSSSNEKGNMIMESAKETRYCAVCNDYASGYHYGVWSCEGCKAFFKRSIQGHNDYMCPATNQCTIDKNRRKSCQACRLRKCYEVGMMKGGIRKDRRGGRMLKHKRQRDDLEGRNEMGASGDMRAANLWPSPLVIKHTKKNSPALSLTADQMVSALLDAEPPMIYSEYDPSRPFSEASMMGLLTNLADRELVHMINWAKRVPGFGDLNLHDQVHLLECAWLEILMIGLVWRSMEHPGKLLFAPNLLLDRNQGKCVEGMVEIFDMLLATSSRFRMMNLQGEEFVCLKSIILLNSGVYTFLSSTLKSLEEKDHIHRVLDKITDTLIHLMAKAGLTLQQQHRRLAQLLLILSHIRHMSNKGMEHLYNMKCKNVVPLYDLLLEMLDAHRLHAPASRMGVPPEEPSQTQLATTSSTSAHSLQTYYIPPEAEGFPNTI

Uterine weight [1] | RBA [2] | Uterine weight [3] | inhibition [4] | Uterine weight [5] | Uterine weight [6] | Uterine weight [7] | Compound
4.2 mg | 0.28 | 21.5 mg | 20% | – | – | – | CC(=O)Oc1ccc(/C(=C\c2ccccc2)C(=O)c2ccccc2)cc1
– | 2.02 | 18.5 mg | 36% | 9.7 mg | – | – | O=C(/C(=C/c1ccccc1)c1ccccc1)c1ccc(O)cc1
3 mg | < 0.001 | 15.3 mg | 51% | – | – | – | O=C(/C(=C\c1ccccc1)c1ccccc1)c1ccccc1
6.8 mg | 0.37 | 21.9 mg | 18% | – | – | – | O=C(/C(=C/c1ccccc1)c1ccc(O)cc1)c1ccc(O)cc1
– | 0.025 | – | – | – | – | – | O=C(/C(=C/c1ccccc1)c1ccccc1)c1ccc(OCCN2CCCC2)cc1
– | 0.002 | – | – | – | – | – | O=C(/C(=C\c1ccccc1)c1ccccc1)c1ccc(OCCN2CCCC2)cc1
4.5 mg | 0.24 | 17.8 mg | 39% | – | – | – | CC(=O)Oc1ccc(/C(=C/c2ccccc2)C(=O)c2ccccc2)cc1
5 mg | 0.22 | 14 mg | 58% | – | – | – | O=C(/C(=C/c1ccc(O)cc1)c1ccccc1)c1ccccc1
2.9 mg | 0.28 | 18.4 mg | 36% | – | – | – | O=C(/C(=C/c1ccccc1)c1ccc(O)cc1)c1ccccc1
14 mg | 1.02 | 14 mg | 58% | – | – | – | CC(=O)Oc1ccc(/C=C(/C(=O)c2ccc(OC(C)=O)cc2)c2ccccc2)cc1
4.8 mg | < 0.001 | 16 mg | 48% | – | – | – | COc1ccc(C(=O)/C(=C\c2ccccc2)c2ccccc2)cc1
5.9 mg | 0.42 | 17.3 mg | 42% | – | – | – | CC(=O)Oc1ccc(/C=C(/C(=O)c2ccccc2)c2ccccc2)cc1
4.7 mg | 0.02 | 18.5 mg | 36% | – | – | – | COc1ccc(/C(=C\c2ccccc2)C(=O)c2ccccc2)cc1
4.4 mg and 12 mg | 0.55 | – | 69% | – | 20.5 mg [middle of 5 runs] | 53.6 mg [middle of 5 runs] | O=C(/C(=C/c1ccc(O)cc1)c1ccc(O)cc1)c1ccc(O)cc1
3.2 mg | < 0.001 | 13.6 mg | 60% | – | – | – | O=C(/C(=C\c1ccccc1)c1ccccc1)c1ccc(O)cc1
3.5 mg | < 0.001 | 15.3 mg | 52% | – | – | – | COc1ccc(/C(=C/c2ccccc2)C(=O)c2ccccc2)cc1
5.6 mg | 0.48 | 16.5 mg | 47% | – | – | – | O=C(/C(=C\c1ccc(O)cc1)c1ccc(O)cc1)c1ccccc1
4.6 mg | < 0.001 | 15.3 mg | 52% | – | – | – | COc1ccc(/C=C(\C(=O)c2ccccc2)c2ccccc2)cc1
5.5 mg | 0.57 | 16.9 mg | 44% | – | – | – | O=C(/C(=C/c1ccc(O)cc1)c1ccc(O)cc1)c1ccccc1
4.3 mg | 0.09 | 17.3 mg | 42% | – | – | – | COc1ccc(/C=C(/C(=O)c2ccccc2)c2ccccc2)cc1
4.4 mg | 0.012 | 15.4 mg | 51% | – | – | – | O=C(/C(=C/c1ccccc1)c1ccccc1)c1ccccc1
3.4 mg | 0.4 | 22.3 mg | 16% | – | – | – | O=C(/C(=C\c1ccc(O)cc1)c1ccccc1)c1ccc(O)cc1
4.1 mg | 4.75 | 14.7 mg | 55% | – | – | – | O=C(/C(=C\c1ccccc1)c1ccc(O)cc1)c1ccc(O)cc1
5 mg | < 0.001 | 20.2 mg | 27% | – | – | – | COc1ccc(C(=O)/C(=C/c2ccccc2)c2ccccc2)cc1
